# Data: ChEMBL document CHEMBL1144864, “Exploration of the bicyclo[3.3.1]nonane system as a template for the development of new ligands for the estrogen receptor” (Bioorg Med Chem Lett, 2003)
# Experiments:
# [1] = target: Estrogen receptor beta (Homo sapiens) (UniProt Q92731); experiment: Affinity for estrogen receptor beta (ER-beta) relative to estradiol
# Summary of the method: (§1)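 Competitive radiometric binding assay against ER alpha or ER beta. Values are reported as relative binding affinity (RBA), expressed as a percentage of the affinity of estradiol.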
# [2] = target: T1, Estrogen receptor (Homo sapiens) (UniProt P03372); experiment: Affinity for estrogen receptor alpha (ER-alpha) relative to estradiol; summary of the method: as §1
# T1 sequence (whole entry): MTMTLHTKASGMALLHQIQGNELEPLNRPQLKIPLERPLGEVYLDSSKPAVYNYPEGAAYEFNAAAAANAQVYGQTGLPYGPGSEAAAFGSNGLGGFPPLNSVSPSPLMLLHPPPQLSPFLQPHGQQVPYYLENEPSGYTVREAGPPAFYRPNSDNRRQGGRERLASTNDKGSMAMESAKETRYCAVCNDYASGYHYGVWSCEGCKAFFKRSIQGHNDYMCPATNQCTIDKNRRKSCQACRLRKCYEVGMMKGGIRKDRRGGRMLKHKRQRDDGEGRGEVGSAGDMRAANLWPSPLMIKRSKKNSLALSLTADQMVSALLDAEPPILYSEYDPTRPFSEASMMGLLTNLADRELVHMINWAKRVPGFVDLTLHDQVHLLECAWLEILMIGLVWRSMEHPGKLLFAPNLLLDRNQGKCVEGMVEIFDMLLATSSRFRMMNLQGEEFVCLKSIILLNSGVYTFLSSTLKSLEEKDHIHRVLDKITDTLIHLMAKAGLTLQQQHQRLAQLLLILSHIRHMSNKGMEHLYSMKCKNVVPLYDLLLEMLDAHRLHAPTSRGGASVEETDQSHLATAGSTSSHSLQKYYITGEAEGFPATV
# [3] = target: Estrogen receptor (Homo sapiens) (UniProt Q92731+P03372); experiment: Relative affinity for alpha and beta estrogen receptors; assay type: protein assay
# [4] = target: T1, Estrogen receptor (Homo sapiens); experiment: Binding affinity for Estrogen receptor alpha relative to estradiol; summary of the method: as §1
# [5] = target: Estrogen receptor beta (Homo sapiens) (UniProt Q92731); experiment: Binding affinity for Estrogen receptor beta relative to estradiol; summary of the method: as §1
# Sequence of Estrogen receptor beta (Homo sapiens) (Q92731 whole entry): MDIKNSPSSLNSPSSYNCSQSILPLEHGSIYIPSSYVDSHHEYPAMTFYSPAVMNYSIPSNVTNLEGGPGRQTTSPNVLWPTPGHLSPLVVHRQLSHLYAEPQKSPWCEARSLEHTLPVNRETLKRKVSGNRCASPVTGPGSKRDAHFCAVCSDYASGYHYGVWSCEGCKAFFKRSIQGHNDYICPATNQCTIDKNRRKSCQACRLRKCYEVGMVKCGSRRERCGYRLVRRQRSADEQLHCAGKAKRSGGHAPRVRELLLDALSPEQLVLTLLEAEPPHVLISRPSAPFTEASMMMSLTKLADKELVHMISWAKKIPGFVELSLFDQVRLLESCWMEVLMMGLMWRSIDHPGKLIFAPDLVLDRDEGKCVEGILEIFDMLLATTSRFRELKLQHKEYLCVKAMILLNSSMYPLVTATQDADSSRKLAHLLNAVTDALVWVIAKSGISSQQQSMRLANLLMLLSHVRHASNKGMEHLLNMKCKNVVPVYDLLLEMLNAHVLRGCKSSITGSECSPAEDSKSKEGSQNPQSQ
# Sequence of Estrogen receptor (Homo sapiens) (UniProt Q92731+P03372) (Q92731 whole entry, looked up, one chain of several): as the sequence (Q92731 whole entry) above
Structure (SMILES),relative binding affinity (RBA) [1],relative binding affinity (RBA) [2],Ratio [3],relative binding affinity (RBA) [4],relative binding affinity (RBA) [5]
Oc1ccc(C2(c3ccc(O)cc3)C3CCCC2CCC3)cc1,0.25,0.31,0.8,,
CC1(c2ccc(O)cc2)C2CCCC1CCC2 (stereo not drawn),8.9,0.32,28,,
Oc1ccc2c(c1)CC1CC2Cc2cc(O)ccc21,0.77,0.22,3.5,,
CC(=C1C2CCCC1CCC2)c1ccc(O)cc1,4.58,1.71,2.7,,
Oc1ccc2c(c1)C1Cc3ccc(O)cc3C(C2)C1,0.072,0.033,2,,
O=C1c2cc(O)ccc2C2CC1c1ccc(O)cc1C2=O,0.021,0.006,3.5,,
O=C1c2ccc(O)cc2C2CC1c1cc(O)ccc1C2=O,0.022,0.005,4.4,,
C[C@@H]1c2ccc(O)cc2C2CC1c1cc(O)ccc1[C@H]2C,0.025,0.007,3.6,,
CC(=O)Oc1ccc(C(=C2CCCCC2)c2ccc(OC(C)=O)cc2)cc1,,,,68,334
Oc1ccc(C2=CCC3CCCC2C3)cc1 (stereo not drawn),1.81,0.39,4.6,,
C[C@@H]1c2cc(O)ccc2C2CC1c1ccc(O)cc1[C@H]2C,0.011,0.004,2.7,,
Oc1ccc(C2CCC3CC2CCC3c2ccc(O)cc2)cc1 (stereo not drawn),2.9,0.44,6.6,,
Oc1ccc(C2C3CCCC2CCC3)cc1 (stereo not drawn),1.33,0.13,10,,
Oc1ccc(C(=C2C3CCCC2CCC3)c2ccc(O)cc2)cc1,301,513,0.59,,
Oc1ccc2c(c1)CN1CN2Cc2cc(O)ccc21,< 0.005,< 0.005,,,
